Active and inactive are the calls of the source. The calls are words filed in the database; no cut-off is given here.
Columns and labels:
Hs-578T = assay: Growth inhibition of human Hs578T cells incubated for 48 hrs by sulforhodamine B assay; format: functional
Outline: (§1)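 NCI-60 five-dose study at 10⁻⁴, 10⁻⁵, 10⁻⁶, 10⁻⁷ and 10⁻⁸ M, 48 h incubation. Growth determined from sulforhodamine B optical density before and after exposure, relative to vehicle control and time-zero counts. GI₅₀ is the molar concentration giving 50% growth inhibition.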

SK-MEL-28 = assay: Growth inhibition of human SK-MEL-28 cells incubated for 48 hrs by sulforhodamine B assay; format: functional; details: SK-MEL-28, 48 h; outline: as §1
MCF7 = assay: Growth inhibition of human MCF7 cells incubated for 48 hrs by sulforhodamine B assay; format: functional; details: MCF7, 48 h; outline: as §1
UO-31 = assay: Growth inhibition of human UO31 cells incubated for 48 hrs by sulforhodamine B assay; format: functional; details: UO-31, 48 h
Outline: (§2)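 NCI-60 screen run per Rubinstein protocol. Sulforhodamine B optical density was read before and after 48 h exposure to compound or vehicle. The single-dose pass at 10⁻⁵ M reported percent growth relative to vehicle control and time-zero cell number. The five-dose follow-up used 10⁻⁴ to 10⁻⁸ M, giving GI₅₀ as the molar concentration causing 50% growth inhibition.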

Tubulin (Homo sapiens) = Tubulin (Homo sapiens) (UniProt P68371+Q9H4B7+P0DPH7+P68366+Q13509+Q71U36+P04350+Q3ZCM7+P07437+P68363+Q9BQE3+Q6PEY2+Q13885+Q9BVA1+Q9BUF5); assay: Inhibition of tubulin (unknown origin) polymerization at 2 uM by immunoblot analysis; format: protein-complex assay
Outline: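 Cell-based assay. Cells were treated with compound at 1.0 and 2.0 μM. Polymerized tubulin (pellet) was separated from unpolymerized tubulin (supernatant), and both fractions were immunoblotted with anti-tubulin antibody.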

RPMI-8226 = assay: Growth inhibition of human RPMI8226 cells incubated for 48 hrs by sulforhodamine B assay; format: functional; details: RPMI-8226, 48 h; outline: as §1
MDA-MB-435 [1] = assay: Growth inhibition of human MDA-MB-435 cells incubated for 48 hrs by sulforhodamine B assay; format: functional; details: MDA-MB-435, 48 h; outline: as §1
MDA-MB-435 [2] = assay: Growth inhibition of human MDA-MB-435 cells at 10 uM after 48 hrs by sulforhodamine B assay relative to control; format: functional; details: MDA-MB-435, 48 h, values are per cent of control
Outline: (§3)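 NCI-60 single-dose screen. Cells exposed to 10⁻⁵ M or to vehicle for 48 h. Growth measured by sulforhodamine B optical density before and after exposure. Reported as percent growth relative to vehicle control and to time-zero cell number; negative values indicate cell kill.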

DU-145 [3] = assay: Growth inhibition of human DU145 cells at 10 uM after 48 hrs by sulforhodamine B assay relative to control; format: functional; details: DU-145, 48 h, values are per cent of control; outline: as §3
MDA-MB-468 = assay: Growth inhibition of human MDA-MB-468 cells incubated for 48 hrs by sulforhodamine B assay; format: functional; details: MDA-MB-468, 48 h; outline: as §1
A549 = assay: Growth inhibition of human A549/ATCC cells incubated for 48 hrs by sulforhodamine B assay; format: functional; details: A549, 48 h; outline: as §1
KM12 = assay: Growth inhibition of human KM12 cells at 10 uM after 48 hrs by sulforhodamine B assay relative to control; format: functional; details: KM12, 48 h, values are per cent of control; outline: as §3
A498 = assay: Growth inhibition of human A498 cells at 10 uM after 48 hrs by sulforhodamine B assay relative to control; format: functional; details: A498, 48 h, values are per cent of control; outline: as §3
SR = assay: Growth inhibition of human SR cells incubated for 48 hrs by sulforhodamine B assay; format: functional; outline: as §2
ACHN = assay: Growth inhibition of human ACHN cells incubated for 48 hrs by sulforhodamine B assay; format: functional; outline: as §1
HL-60(TB) = assay: Growth inhibition of human HL-60(TB) cells incubated for 48 hrs by sulforhodamine B assay; format: functional; details: HL-60, 48 h; outline: as §1
NCI-H23 = assay: Growth inhibition of human NCI-H23 cells incubated for 48 hrs by sulforhodamine B assay; format: functional; details: NCI-H23, 48 h; outline: as §1
SK-OV-3 = assay: Growth inhibition of human SKOV3 cells incubated for 48 hrs by sulforhodamine B assay; format: functional; details: SK-OV-3, 48 h; outline: as §2
IGROV-1 = assay: Growth inhibition of human IGROV1 cells incubated for 48 hrs by sulforhodamine B assay; format: functional; details: IGROV-1, 48 h; outline: as §1
COLO 205 = assay: Growth inhibition of human COLO205 cells incubated for 48 hrs by sulforhodamine B assay; format: functional; details: COLO 205, 48 h; outline: as §1
SNB-19 = assay: Growth inhibition of human SNB19 cells incubated for 48 hrs by sulforhodamine B assay; format: functional; details: SNB-19, 48 h; outline: as §2
CCRF-CEM = assay: Growth inhibition of human CCRF-CEM cells incubated for 48 hrs by sulforhodamine B assay; format: functional; outline: as §1
HOP-62 = assay: Growth inhibition of human HOP62 cells incubated for 48 hrs by sulforhodamine B assay; format: functional; details: HOP-62, 48 h; outline: as §1
DU-145 [4] = assay: Growth inhibition of human DU145 cells incubated for 48 hrs by sulforhodamine B assay; format: functional; details: DU-145, 48 h; outline: as §1
SF-295 = assay: Growth inhibition of human SF295 cells incubated for 48 hrs by sulforhodamine B assay; format: functional; details: SF-295, 48 h; outline: as §1
K562 = assay: Growth inhibition of human K562 cells incubated for 48 hrs by sulforhodamine B assay; format: functional; details: K562, 48 h; outline: as §1
OVCAR-3 = assay: Growth inhibition of human OVCAR3 cells at 10 uM after 48 hrs by sulforhodamine B assay relative to control; format: functional; details: OVCAR-3, 48 h, values are per cent of control; outline: as §3
[5] = Cytotoxicity against stromal cells (unknown origin) assessed as reduction in cell viability by alamar blue assay; format: cell-based; details: read-out: LD50 (the source's name)
LOX IMVI = assay: Growth inhibition of human LOXIMVI cells incubated for 48 hrs by sulforhodamine B assay; format: functional; outline: as §1
HCC 2998 = assay: Growth inhibition of human HCC2998 cells incubated for 48 hrs by sulforhodamine B assay; format: functional; details: HCC 2998, 48 h; outline: as §1
MOLT-4 = assay: Growth inhibition of human MOLT4 cells incubated for 48 hrs by sulforhodamine B assay; format: functional; details: MOLT-4, 48 h; outline: as §1
SF-539 = assay: Growth inhibition of human SF539 cells incubated for 48 hrs by sulforhodamine B assay; format: functional; details: SF-539, 48 h; outline: as §1
PC-3 = assay: Growth inhibition of human PC3 cells incubated for 48 hrs by sulforhodamine B assay; format: functional; details: PC-3, 48 h; outline: as §1
RXF 393 = assay: Growth inhibition of human RXF393 cells incubated for 48 hrs by sulforhodamine B assay; format: functional; details: RXF 393, 48 h; outline: as §1
HCT-116 = assay: Growth inhibition of human HCT116 cells incubated for 48 hrs by sulforhodamine B assay; format: functional; details: HCT-116, 48 h; outline: as §1
M14 = assay: Growth inhibition of human M14 cells incubated for 48 hrs by sulforhodamine B assay; format: functional; details: M14, 48 h; outline: as §1
SK-MEL-5 = assay: Growth inhibition of human SK-MEL-5 cells incubated for 48 hrs by sulforhodamine B assay; format: functional; details: SK-MEL-5, 48 h; outline: as §2
NCI/ADR-RES = assay: Growth inhibition of human NCI/ADR-RES cells incubated for 48 hrs by sulforhodamine B assay; format: functional; outline: as §1

| SMILES | GI50 (Hs-578T) | GI50 (SK-MEL-28) | GI50 (MCF7) | GI50 (UO-31) | inhibition (Tubulin (Homo sapiens)) | GI50 (RPMI-8226) | GI50 (MDA-MB-435 [1]) | growth, % of control at 10 µM (MDA-MB-435 [2]) | growth, % of control at 10 µM (DU-145 [3]) | GI50 (MDA-MB-468) | GI50 (A549) | growth, % of control at 10 µM (KM12) | growth, % of control at 10 µM (A498) | GI50 (SR) | GI50 (ACHN) | GI50 (HL-60(TB)) | GI50 (NCI-H23) | GI50 (SK-OV-3) | GI50 (IGROV-1) | GI50 (COLO 205) | other results |
| --- | --- | --- | --- | --- | --- | --- | --- | --- | --- | --- | --- | --- | --- | --- | --- | --- | --- | --- | --- | --- | --- |
| COc1ccc(/C(=C/c2ccc3ccccc3c2)c2nnn[nH]2)cc1OC | 2.23 µM | 8.07 µM | 4.12 µM | 5.59 µM | inactive | 4.02 µM | 0.3 µM | -41% | 20.9% | 21.5 µM | 3.8 µM | 24.5% | 14.5% | 2.23 µM | 11.3 µM | 2.56 µM | 5.29 µM | 3.63 µM | 4.23 µM | 2.27 µM | GI50 (SNB-19): 7.84 µM; GI50 (CCRF-CEM): 3.33 µM; GI50 (HOP-62): 2.33 µM; GI50 (DU-145 [4]): 3.53 µM; GI50 (SF-295): 1.51 µM; GI50 (K562): 0.67 µM; growth, % of control at 10 µM (OVCAR-3): -17.3%; CC50 [5]: > 50 µM; GI50 (LOX IMVI): 5.63 µM; GI50 (HCC 2998): 5.2 µM; GI50 (MOLT-4): 4.16 µM; GI50 (SF-539): 2.38 µM; GI50 (PC-3): 2.36 µM; GI50 (RXF 393): 2.48 µM; GI50 (HCT-116): 2.42 µM; GI50 (M14): 1.9 µM; GI50 (SK-MEL-5): 4.68 µM; GI50 (NCI/ADR-RES): 1.03 µM |
| COc1ccc(/C=C(/c2cc(OC)c(OC)c(OC)c2)c2nnn[nH]2)cc1O | < 0.01 µM | < 0.01 µM | < 0.01 µM | < 0.01 µM | Active | < 0.01 µM | < 0.01 µM | -8.4% | 3.41% | < 0.01 µM | < 0.01 µM | -1.73% | -3.5% | < 0.01 µM | < 0.01 µM | < 0.01 µM | < 0.01 µM | < 0.01 µM | < 0.01 µM | 0.97 µM | GI50 (SNB-19): < 0.01 µM; GI50 (CCRF-CEM): < 0.01 µM; GI50 (HOP-62): < 0.01 µM; GI50 (DU-145 [4]): < 0.01 µM; GI50 (SF-295): 5.28 µM; GI50 (K562): < 0.01 µM; growth, % of control at 10 µM (OVCAR-3): -8.5%; CC50 [5]: > 50 µM; GI50 (LOX IMVI): < 0.01 µM; GI50 (HCC 2998): < 0.01 µM; GI50 (MOLT-4): < 0.01 µM; GI50 (SF-539): < 0.01 µM; GI50 (PC-3): < 0.01 µM; GI50 (RXF 393): < 0.01 µM; GI50 (HCT-116): < 0.01 µM; GI50 (M14): < 0.01 µM; GI50 (SK-MEL-5): < 0.01 µM; GI50 (NCI/ADR-RES): < 0.01 µM |
